# Test results as given in ChEMBL document CHEMBL1671728, “Short cationic antimicrobial peptides interact with ATP” (2010).
# The source made the active and inactive calls. The rule behind the calls is not given here. Square brackets hold non-standard residues; d marks the D form. Peptide text beside a SMILES is read from it. Orn = NCCC[C@H](N)C(=O)O
# Assays:
# [1] = Inhibition of DnaK assessed as reduction in ATP turnover at MIC for Pseudomonas aeruginosa PAO1 H103 by ATPase assay
# Summary of the method: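 DnaK ATPase run in 20 mM HEPES pH 8, 10 mM Mg acetate, 100 mM NaCl with 200 µM [α-32P]ATP (~8 Ci/mmol) and peptide at 1× MIC (control without peptide), 37°C for 15 min. Stopped with EDTA/SDS and imaged by phosphorimager. Turnover was taken as the ADP fraction of total spots, corrected for no-protein background, mean of two independent assays.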
# [2] = Inhibition of DNA polymerase assessed as reduction in PCR products at 3 times MIC for Pseudomonas aeruginosa PAO1 H103 by qPCR
# Pseudomonas aeruginosa = assay: Antimicrobial activity against Pseudomonas aeruginosa PAO1 H103; assay type: functional
# [3] = target: Luciferin 4-monooxygenase (Photinus pyralis) (UniProt P08659); assay: Inhibition of Photinus pyralis fire fly luciferase assessed as reduction in light production at 1 times MIC for Pseudomonas aeruginosa PAO1 H103 by ATP bioluminescence assay
# Luciferin 4-monooxygenase (Photinus pyralis), sequence (P08659 whole entry): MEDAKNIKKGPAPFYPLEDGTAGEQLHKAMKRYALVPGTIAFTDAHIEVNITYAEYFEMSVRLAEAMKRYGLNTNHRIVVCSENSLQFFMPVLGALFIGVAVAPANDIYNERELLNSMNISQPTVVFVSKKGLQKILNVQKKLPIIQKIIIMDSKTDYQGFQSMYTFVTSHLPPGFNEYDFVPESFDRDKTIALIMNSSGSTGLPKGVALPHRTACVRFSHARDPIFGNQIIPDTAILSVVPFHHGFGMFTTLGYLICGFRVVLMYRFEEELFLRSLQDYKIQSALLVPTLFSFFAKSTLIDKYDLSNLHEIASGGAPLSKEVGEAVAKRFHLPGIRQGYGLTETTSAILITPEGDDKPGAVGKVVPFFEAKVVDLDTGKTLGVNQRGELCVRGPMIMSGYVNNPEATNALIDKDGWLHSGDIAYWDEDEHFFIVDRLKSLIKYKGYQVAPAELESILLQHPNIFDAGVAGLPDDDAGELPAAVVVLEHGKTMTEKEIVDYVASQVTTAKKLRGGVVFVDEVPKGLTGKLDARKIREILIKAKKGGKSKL
# Summary of the method: (§1)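 Firefly luciferase kit mix (luciferin, MgSO4, DTT, EDTA, BSA, tricine) was combined with peptide at 1, 3 or 10× MIC against P. aeruginosa PAO1 H103. ATP (200 µM) was added to start the reaction and luminescence was read, with an ATP standard curve. Activity was scored by the lowest MIC multiple giving ≥75% loss of light.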
# [4] = Inhibition of DNA polymerase assessed as reduction in PCR products at MIC for Pseudomonas aeruginosa PAO1 H103 by qPCR
# [5] = target: Luciferin 4-monooxygenase (Photinus pyralis) (UniProt P08659); assay: Inhibition of Photinus pyralis fire fly luciferase assessed as reduction in light production at 10 times MIC for Pseudomonas aeruginosa PAO1 H103 by ATP bioluminescence assay; summary of the method: as §1
# [6] = target: Luciferin 4-monooxygenase (Photinus pyralis) (UniProt P08659); assay: Inhibition of Photinus pyralis fire fly luciferase assessed as reduction in light production at 3 times MIC for Pseudomonas aeruginosa PAO1 H103 by ATP bioluminescence assay
# Summary of the method: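 Commercial ATP bioluminescence kit with lyophilized firefly luciferase, luciferin, MgSO4, DTT, EDTA, BSA and tricine buffer. An ATP standard curve was run. Peptide was premixed with the kit solution, and ATP (200 µM) was added to start the reaction. Luminescence was read. Peptides were tested at 1×, 3× and 10× their MIC against P. aeruginosa PAO1 H103. Scoring was ≥75% loss of light at 3× MIC.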
Compound,inhibition [1],inhibition [2],MIC (Pseudomonas aeruginosa) [µg/mL],inhibition [3] [%],inhibition [4],inhibition [5],inhibition [6] [%]
H-RLWRIVVIRVAR-NH2,Active,Active,8,75,–,–,–
CC(C)C[C@@H]1NC(=O)[C@H](CCCN)NC(=O)[C@H](C(C)C)NC(=O)[C@@H]2CCCN2C(=O)[C@@H](Cc2ccccc2)NC(=O)[C@H](CC(C)C)NC(=O)[C@H](CCCN)NC(=O)[C@H](C(C)C)NC(=O)[C@@H]2CCCN2C(=O)[C@@H](Cc2ccccc2)NC1=O [GRAMICIDIN S] (cyclo(L[dF]PV[Orn]L[dF]PV[Orn])),–,–,0.2,–,inactive,inactive,–
H-KWKSFIKKLTSAAKKVVTTAKPLISS-OH,–,–,2,–,–,inactive,–
H-RRAAVVLIVIRR-NH2,–,–,7,–,–,–,> 75
H-RRWKIVVIRWRR-NH2,Active,–,2,75,Active,–,–
GENTAMICIN,–,–,25,–,–,inactive,–
CC[C@H](C)[C@H](NC(=O)[C@H](CC(C)C)NC(=O)[C@H](C)NC(=O)[C@@H]1CCCN1C(=O)[C@H](CC(C)C)NC(=O)CNC(=O)[C@@H](NC(=O)[C@@H](NC(=O)[C@H](CC(C)C)NC(=O)[C@@H](NC(=O)[C@H](CCCCN)NC(=O)[C@H](CCCCN)NC(=O)[C@@H](NC(=O)[C@H](C)NC(=O)[C@@H](NC(=O)[C@@H](NC(=O)[C@H](CC(C)C)NC(=O)[C@H](CCCCN)NC(=O)[C@H](CCCCN)NC(=O)[C@@H](NC(=O)[C@H](Cc1ccccc1)NC(=O)[C@H](CO)NC(=O)[C@H](CCCCN)NC(=O)[C@H](Cc1c[nH]c2ccccc12)NC(=O)[C@@H](N)CCCCN)[C@@H](C)CC)[C@@H](C)O)[C@@H](C)O)C(C)C)C(C)C)[C@@H](C)O)[C@@H](C)O)C(=O)N[C@@H](CO)C(=O)O,inactive,–,2,–,inactive,inactive,–
H-KWKSFLRTLKSPAKTVFHTALKAISS-OH,–,–,16,–,–,inactive,–
CC[C@H](C)[C@H](NC(=O)CNC(=O)[C@@H](NC(=O)[C@H](CCCCN)NC(=O)[C@H](CCCCN)NC(=O)[C@H](Cc1ccccc1)NC(=O)[C@H](CC(C)C)NC(=O)[C@H](CCCCN)NC(=O)[C@H](Cc1c[nH]c2ccccc12)NC(=O)[C@@H](N)CCCCN)[C@@H](C)CC)C(=O)NCC(=O)N[C@@H](C)C(=O)N[C@H](C(=O)N[C@@H](CC(C)C)C(=O)N[C@@H](CCCCN)C(=O)N[C@H](C(=O)N[C@@H](CC(C)C)C(=O)N[C@H](C(=O)N[C@H](C(=O)NCC(=O)N[C@@H](CC(C)C)C(=O)N1CCC[C@H]1C(=O)N[C@@H](C)C(=O)N[C@@H](CC(C)C)C(=O)N[C@H](C(=O)N[C@@H](CO)C(=O)O)[C@@H](C)CC)[C@@H](C)O)[C@@H](C)O)C(C)C)C(C)C,–,–,2,–,–,inactive,–
H-VRLRIRVAVIRA-NH2,–,–,10,–,–,> 75%,–
H-RLARIVVIRVAR-NH2,Active,–,50,–,Active,–,> 75
H-RLARIVPIRVAR-NH2,–,–,> 250,–,–,inactive,–
H-RAVAVIIRLRRV-NH2,–,–,33,–,–,–,> 75
H-KWKSFLRTFKSPVRTVFHTALKPISS-OH,–,–,16,–,–,inactive,–
H-RRWRIVVIRVRR-NH2,–,–,2,75,–,–,–
H-KWKSFLKTFKSAVKTVLHTALKAISS-OH,inactive,–,2,–,inactive,inactive,–
CC(C)[C@H](NC(=O)[C@H](CCCNC(=N)N)NC(=O)[C@H](Cc1ccccc1)NC(=O)[C@H](CS)NC(=O)[C@H](Cc1c[nH]c2ccccc12)NC(=O)[C@H](CCCNC(=N)N)NC(=O)[C@@H](N)CCCNC(=N)N)C(=O)N[C@@H](CS)C(=O)N[C@@H](Cc1ccc(O)cc1)C(=O)N[C@@H](CCCNC(=N)N)C(=O)NCC(=O)N[C@@H](Cc1ccccc1)C(=O)N[C@@H](CS)C(=O)N[C@@H](Cc1ccc(O)cc1)C(=O)N[C@@H](CCCNC(=N)N)C(=O)N[C@@H](CCCCN)C(=O)N[C@@H](CS)C(=O)N[C@@H](CCCNC(=N)N)C(N)=O [POLYPHEMUSIN I] (H-RRWCFRVCYRGFCYRKCR-NH2),–,–,2,–,–,> 75%,–
POLYMYXIN B,inactive,–,0.5,–,inactive,–,–
